ADAM10 inh = inhibitors of human ADAM10; inhibition, % at 7 µM; recombinant ADAM10, EDANS/DABCYL FRET peptide cleavage, 3 h; 370,000 compounds, 0.62% hits; O14672;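 active = inhibition above a per-campaign cutoff equal to the mean of compounds falling between control-based bounds plus 3 SD, cut at about 20% in these data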;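 also: 0% = DMSO wells while the 100% control is not disclosed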
ADAM17 inh = ADAM17 inhibition, QFRET primary screen. P78536. recombinant ADAM17, EDANS/DABCYL FRET peptide cleavage. inhibition, % at 6.95 µM. 370,000 compounds, 0.83% hits;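 active = inhibition above the mean of compounds lying between control limits plus 3 SD, set per campaign, cut at about 8.5% in these data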;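 also: 0% = DMSO-only wells as the low control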
Target sequence (P78536 215-824 limits assumed): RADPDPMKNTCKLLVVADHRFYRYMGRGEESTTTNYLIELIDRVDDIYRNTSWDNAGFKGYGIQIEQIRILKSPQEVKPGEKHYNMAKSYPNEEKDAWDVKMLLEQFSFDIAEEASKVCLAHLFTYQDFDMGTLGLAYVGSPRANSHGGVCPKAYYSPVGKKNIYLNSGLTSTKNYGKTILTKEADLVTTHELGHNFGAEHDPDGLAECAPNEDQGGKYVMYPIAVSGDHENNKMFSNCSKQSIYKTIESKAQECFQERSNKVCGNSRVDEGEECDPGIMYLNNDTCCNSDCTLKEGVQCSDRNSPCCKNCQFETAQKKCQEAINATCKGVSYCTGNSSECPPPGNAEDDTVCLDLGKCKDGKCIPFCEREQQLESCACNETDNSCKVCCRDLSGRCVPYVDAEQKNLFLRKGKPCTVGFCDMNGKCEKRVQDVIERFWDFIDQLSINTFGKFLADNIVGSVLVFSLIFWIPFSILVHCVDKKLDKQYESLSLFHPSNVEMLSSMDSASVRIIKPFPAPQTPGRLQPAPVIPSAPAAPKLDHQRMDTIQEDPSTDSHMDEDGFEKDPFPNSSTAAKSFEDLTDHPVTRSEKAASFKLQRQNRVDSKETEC
SENP1 FRET inh = inhibitors of human SENP1 SUMO protease catalytic domain | AID 624204 | Q9P0U3 | inhibition, % at 10 µM | recombinant SENP1 catalytic domain, CyPet-SUMO1-YPet FRET cleavage | 360,000 compounds, 0.21% hits;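 active = inhibition at least 30% at 10 µM, raw YFP signal under a set limit, fluorescence ratio 0.5 to 1.5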;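 also: 0% = enzyme with DMSO and 100% = no enzyme wells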
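Controls: no-enzyme wells low, DMSO-plus-enzyme wells high control. Test system: human recombinant His6-tagged SENP1 catalytic domain enzyme. Reagent: SFCypet-SUMO1-SFYpet FRET protein substrate, 25 nM final. Doses: one dose per compound, 10 µM, 0.5% DMSO. Detection: FRET, CFP and YFP emission. Timing: 50 min reaction at room temperature.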
FAS-TE inh = blocks the thioesterase domain of human fatty acid synthase | P49327 | recombinant FAS-TE, OMFH fluorogenic substrate, fluorescence endpoint | inhibition, % at 15 µM | 360,000 compounds, 0.67% hits | AID 602261;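 active = compounds whose normalised, plate-corrected inhibition of enzyme fluorescence in the single-dose primary screen is 50% or more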;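 also: 0% = DMSO with enzyme and 100% = substrate without enzyme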
ADAM10 confirm = confirmation of inhibitors of human ADAM10; inhibition, % at 6.95 µM; ADAM10 QFRET peptide cleavage, EDANS fluorescence; 2,100 compounds, 1% hits; AID 743208; shares compounds with ADAM10 inh;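 active = inhibition above about 20% chosen separately for each screening run, limit read from the data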;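 also: 0% = DMSO wells and 100% = marimastat wells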
ADAM17 ctr = ADAM17 inhibition, counter-screen for ADAM10 exosite hits. shares compounds with ADAM10 inh. AID 743214. ADAM17 QFRET peptide cleavage, EDANS fluorescence. 2,100 compounds, 0.5% hits. inhibition, % at 6.95 µM;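 active = mean triplicate inhibition above the solvent-only control wells' mean plus 3 SD, cut at about 12% in these data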;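 also: 0% = DMSO wells and 100% = marimastat wells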
An asterisk follows results filed as active; nt = not tested or not shown. Shown are actives, neighbours in structure and some others; about 1.9% of the full set was active somewhere.

SMILES	ADAM10 inh	ADAM17 inh	SENP1 FRET inh	FAS-TE inh	ADAM10 confirm	ADAM17 ctr
COc1ccccc1NS(=O)(=O)c1cccc(NC(=O)Nc2cccc(Cl)c2)c1	31*	9	2	26	11	4
CCOC(=O)c1c(NC(=O)CSc2n[nH]c(-c3ccco3)n2)sc(C)c1C	22*	4	-5	-12	0	0
Cc1nn(CCCC(=O)Nc2cc(Oc3ccc(F)cc3)cc([N+](=O)[O-])c2)c(C)c1[N+](=O)[O-]	26*	6	0	38	5	2
COc1cc(NC(=O)C/C(C)=N/NC(=O)c2cccs2)c(OC)cc1Cl	28*	15*	-3	2	0	1
CN(CCc1ccccc1)C(=O)c1cccc(NC(=O)Cc2cccc(NC(=O)C3CCCN(S(=O)(=O)c4cccc([N+](=O)[O-])c4)C3)c2)c1 (configuration not stated)	5	3	-2	48	nt	nt
Cc1cc(C)c(C#N)c(SCc2ccccc2)n1	23*	8	5	22	1	1
CNC(=S)NNC(=O)c1noc(C)c1C(=O)N1CCN(C(c2ccccc2)c2ccccc2)CC1	32*	6	1	-4	-1	0
O=C(NCCc1ccccc1)OCc1cn(Cc2cccc(Cl)c2)nn1	7	0	nt	nt	nt	nt
CCN(c1ccccc1)S(=O)(=O)c1ccc(C(=O)Nc2ccncc2)cc1	6	-1	1	3	nt	nt
CC(C)CC(COCc1cccc(C(F)(F)F)c1)N1CCN(C(=O)c2cccc(C(F)(F)F)c2)CCC1=O (configuration not stated)	21*	7	-1	26	3	0
COc1ccc(NC(=O)Cc2coc3cc(C)c(C(C)C)cc23)cc1S(=O)(=O)N1CCOCC1	22*	7	-14	7	4	1
COc1ccccc1NC(=O)c1ccccc1NC(=O)c1cccs1	21*	2	1	17	2	0
CN1CC=C(c2ccccc2)N(c2ccc(Cl)cc2)C1=O	6	3	nt	nt	nt	nt
COc1ccc(/C=N/n2c(-c3n[nH]c4c3CCC4)n[nH]c2=S)cc1OC	4	8	2	-9	nt	nt
Cc1ccc2oc(=O)c(/C=C(\O)c3ccco3)nc2c1	21*	1	0	-7	1	-1
COc1ccc(N2CCN(Cc3nc(N)nc(Nc4ccc(C)c(Cl)c4)n3)CC2)cc1	21*	5	1	11	1	0
O=S1(=O)c2ccc(N3CCSCC3)cc2Oc2ccccc2CN1Cc1cn(Cc2ccc(Cl)cc2)nn1	5	3	nt	nt	nt	nt
C#CCN(C[C@H]1[C@H](OC(=O)NCc2ccccc2)[C@H](OC(=O)NCc2ccccc2)C[C@@H](C(=O)OC)[C@H]1C(=O)OC)S(=O)(=O)c1ccc(C)cc1	6	2	-2	17	nt	nt
O=C(CNC(=O)c1nc[nH]c1C(=O)N1CCc2ccccc2C1)OCc1ccccc1	22*	3	0	-3	0	0
COC(=O)c1ccccc1NC(=S)N(Cc1ccc2c(c1)OCO2)Cc1cc2cc(C)ccc2[nH]c1=O	-8	0	1	45	nt	nt
COC(=O)c1cc(-c2ccc(Cl)s2)c(=O)n2c1CCC2	-417	-99	nt	nt	nt	nt
C[C@H]1CN([C@@H](C)CO)C(=O)Cc2cc(NC(=O)CCC(F)(F)F)ccc2O[C@H]1CN(C)Cc1ccc(-c2ccccc2)cc1	29*	8	3	10	7	2
CN(C)C(=O)NCCCC#Cc1ccccc1	-5	-2	nt	nt	nt	nt
COC(=O)CSc1nnc(-c2ccc(NS(=O)(=O)c3c(C(C)C)cc(C(C)C)cc3C(C)C)cc2)o1	21*	8	nt	nt	10	3
CN(CC(=O)NCc1ccc(F)cc1)CC(=O)Nc1ccc(Cl)c(C(F)(F)F)c1	23*	5	1	25	0	0
SMILES	ADAM10 inh	ADAM17 inh	SENP1 FRET inh	FAS-TE inh	ADAM10 confirm	ADAM17 ctr
COc1ccccc1CNc1ccc2c(c1)OC[C@H](CC(C)C)NS2(=O)=O	-11	-2	nt	nt	nt	nt
CSc1ccc(OC2CCCCC2NS(=O)(=O)c2ccc(Cl)cc2)cc1 (configuration not stated)	28*	7	2	36	9	3
Cc1ccc(C(=O)Nc2cc(S(=O)(=O)N3CCOCC3)ccc2N2CCCC2)cc1	-9	0	-6	0	nt	nt
C=CC[C@@H](CC(=O)N(CCO)Cc1ccccc1)C(=O)N[C@H](C)COC(=O)[C@@H](CC=C)Cc1ccc(F)cc1	6	2	1	11	nt	nt
COc1ccc(/C=N/NC(=O)c2ccn[nH]2)cc1COc1ccc(Cl)cc1	20*	7	3	-66	5	3
COc1ccc(C(=O)CSc2nnc(-c3cccs3)o2)cc1OC	-6	-2	nt	nt	nt	nt
COC(=O)C1=C(C)N(CCCC(=O)O)C(=O)NC1c1ccccc1OS(=O)(=O)c1ccccc1[N+](=O)[O-] (configuration not stated)	-6	-2	3	-5	nt	nt
O=S(=O)(Nc1cccc2cccnc12)c1ccccc1	0	-4	0	6	nt	nt
CN(Cc1ccco1)C(=O)CN1C(=O)C2(OCCCO2)c2ccccc21	-8	1	nt	nt	nt	nt
CC(=O)c1cc(-c2cc3ccccc3o2)c(=O)n2c1CCC2	-25	-7	nt	nt	nt	nt
O=[N+]([O-])c1ccc(-c2cnc(SCc3ccccc3Cl)[nH]2)cc1	20*	1	-21	9	5	2
O=C(Cc1cccc(C(F)(F)F)c1)Nc1cccc(S(=O)(=O)N2CCCC2)c1	20*	3	-1	18	1	1
N#CCSc1nnc(CNc2ccc(F)cc2)o1	12	4	-3	-7	nt	nt
C=CCn1c(COc2ccc(C)cc2)nnc1SCC(=O)Nc1ccc(Oc2ccccc2)cc1	1	5	nt	nt	nt	nt
Cc1onc(-c2ccccc2)c1-c1nnc(COC(=O)c2ccc(O)cc2)o1	22*	7	0	5	0	0
Cc1ccc(S(=O)(=O)/N=C(/Sc2ccccc2C(=O)O)c2ccccc2)cc1	2	-3	1	16	nt	nt
CCOc1cc(/C=N/NC(=O)COc2ccc(C)cc2)ccc1OC(=O)c1cccs1	21*	4	3	26	10	2
O=C(CN(c1cccc([N+](=O)[O-])c1)S(=O)(=O)c1ccccc1)NCc1cccnc1	4	-2	1	-2	nt	nt
Cc1ccc(C(=O)Nc2ccccc2Oc2ccccc2)cc1[N+](=O)[O-]	22*	5	-2	32	4	0
CC(C)c1ccc(OCC(=O)NCc2ccccc2)cc1	78*	0	-4	12	0	0
CCNC(=S)Nc1scc(-c2ccccc2)c1C(=O)OCC	26*	7	0	18	2	1
